Test results published in ChEMBL document CHEMBL3244290, “N-Alkyl derivatives of (+/-)-alpha-methyldopamine” (J Med Chem, 1979).
Activity calls are given as the source filed them. The rule behind the calls is not given here.

How the values were obtained:
Rattus norvegicus [1] = assay: Induction of rotation in rat with unilateral denervation of caudate nucleus at 0.25 mg/kg, sc; type: functional, organism-based; parameters: dose 0.25 mg/kg
In short: (§1)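 Rats given a unilateral 6-hydroxydopamine injection into the substantia nigra. Compounds dosed subcutaneously and the rotations they induced were counted. Apomorphine served as the reference.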

Columbidae [2] = assay: Inhibition of apomorphine-induced pecking in pigeon at 3 umol/kg; type: functional
In short: (§2)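 Pigeons. Compounds given intramuscularly at up to 4 mg/kg to test induction of pecking. Antagonism of pecking induced by apomorphine (1.62 μM/kg) was also tested, and ED50 values were estimated.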

Rattus norvegicus [3] = assay: Induction of rotation in rat with unilateral denervation of caudate nucleus at 1 mg/kg, sc; type: functional, organism-based; parameters: dose 1 mg/kg; in short: as §1
Mus musculus [4] = assay: Toxicity in albino B.K.W mouse assessed as climbing behaviour at 20 to 80 mg/kg, sc; type: organism-based; parameters: dose 20-80 mg/kg, route subcutaneous; conditions: in vivo
In short: (§3)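 Mice dosed subcutaneously at 20, 40 and 80 mg/kg in 1 mL/kg, doses as free base. Climbing scored as all four paws on the wire, giving a climbing index (% time over 30 min after the first climb) and the maximum time of a single climb. Circling was tested in mice with a unilateral caudate-putamen electrolesion, pre-selected for circling of 7 or more revolutions/2 min in response to apomorphine. Stereotypy was also recorded.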

Felis catus [5] = species on record: Felis catus; assay: Inhibition of field stimulation-induced positive ionotrophic response in cat atria; type: functional; conditions: Cardiac atrium
Canis familiaris [6] = assay: Toxicity in dog assessed as emesis at 2 mg/kg, sc; type: organism-based, Canis lupus familiaris; parameters: dose 2 mg/kg, route subcutaneous; conditions: in vivo
In short: (§4)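 Unanaesthetised dogs. For emesis, compound given sc and dogs watched 45 min for an emetic response. For antagonism, compound given sc and apomorphine 100 μg/kg 15 min later.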

Canis familiaris [7] = assay: Inhibition of apomorphine-induced emesis in dog at 2 mg/kg, sc; type: functional, organism-based; parameters: dose 2 mg/kg; conditions: Canis lupus familiaris; in short: as §4
Rattus norvegicus [8] = species on record: Rattus norvegicus; assay: Toxicity in Sprague-Dawley rat assessed as locomotor hyperactivity treated bilateral injection into nucleus accumbens at 50 ug; type: organism-based; conditions: in vivo, other
In short: (§5)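 Male Sprague-Dawley rats (250 ± 25 g) with stereotaxic guide cannulae aimed at the nucleus accumbens. Tested 10–14 days after surgery with a bilateral 1 μL infusion over 60 s; each rat used once and placement checked histologically. Locomotion counted by photocell cage. Stereotypy scored, where 3–4 = biting, gnawing or licking. Pretreatments given ip: α-methyl-p-tyrosine 250 mg/kg 6 h before, or haloperidol 0.1, propranolol 5 or aceperone 2.5 mg/kg 30 min before.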

Mus musculus [9] = assay: Toxicity in albino B.K.W mouse assessed as stereotyped behaviour at 20 to 80 mg/kg, sc; type: organism-based; parameters: dose 20-80 mg/kg, route subcutaneous; conditions: in vivo; in short: as §3
Rattus norvegicus [10] = species on record: Rattus norvegicus; assay: Toxicity in Sprague-Dawley rat assessed as sniffing at 50 ug injection into nucleus accumbens; type: organism-based; conditions: in vivo, other; in short: as §5
Mus musculus [11] = assay: Toxicity in albino B.K.W mouse assessed as circling behaviour at 20 to 80 mg/kg, sc; type: organism-based; parameters: dose 20-80 mg/kg, route subcutaneous; conditions: in vivo; in short: as §3
[12] = Toxicity in pigeon assessed as pecking; conditions: columbidae; in short: as §2
Felis catus [13] = species on record: Felis catus; assay: Inhibition of field stimulation-induced positive chronotrophic response in cat atria; type: functional; conditions: Cardiac atrium
Canis lupus familiaris = species on record: Canis lupus familiaris; assay: Inhibition of electric stimulated dog right cardioaccelerator nerve; type: functional
In short: (§6)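 Dog cardioaccelerator nerve preparation under barbital (200 mg/kg) anaesthesia. Compounds given intravenously up to 1.0 mg/kg. Positive chronotropic responses read by cardiometer, with blood pressure taken from the right femoral artery.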

Canis familiaris [14] = assay: Increase in resting heart rate in dog at 0.5 mg/kg, iv by cardiotachometer; type: functional, organism-based; parameters: dose 0.5 mg/kg; conditions: Canis lupus familiaris
In short: (§7)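 Anaesthetised dog (barbital 200 mg/kg). Compounds given intravenously, highest dose tested 1.0 mg/kg. Blood pressure recorded from the right femoral artery and heart rate by cardiometer. Resting heart rate, blood pressure and positive chronotropic responses were assessed after dosing. Doses calculated as free base.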

Rattus norvegicus [15] = species on record: Rattus norvegicus; assay: Toxicity in Sprague-Dawley rat assessed as biting up to 50 ug injection into nucleus accumbens; type: organism-based; conditions: in vivo, other; in short: as §5
Mus musculus [16] = assay: Toxicity in albino B.K.W mouse assessed as stereotyped head and limb movement at 40 to 80 mg/kg, sc; type: organism-based; parameters: dose 40-80 mg/kg, route subcutaneous; conditions: in vivo; in short: as §3
Rattus norvegicus [17] = species on record: Rattus norvegicus; assay: Toxicity in Sprague-Dawley rat assessed as licking up to 50 ug injection into nucleus accumbens; type: organism-based; conditions: in vivo, other; in short: as §5
Rattus norvegicus [18] = species on record: Rattus norvegicus; assay: Toxicity in Sprague-Dawley rat assessed as gnawing up to 50 ug injection into nucleus accumbens; type: organism-based; conditions: in vivo, other; in short: as §5
Canis familiaris [19] = assay: Increase in blood pressure in dog at 0.5 mg/kg, iv by cardiotachometer; type: functional, Canis lupus familiaris; in short: as §7
Columbidae [20] = assay: Inhibition of apomorphine-induced pecking in pigeon; type: functional; in short: as §2
Rattus norvegicus [21] = species on record: Rattus norvegicus; assay: Toxicity in Sprague-Dawley rat assessed as sniffing at 12.5 to 50 ug injection into nucleus accumbens; type: organism-based; conditions: in vivo, other; in short: as §5
Rattus norvegicus [22] = assay: Induction of rotation in rat with unilateral denervation of caudate nucleus at 4 mg/kg, sc; type: functional, organism-based; parameters: dose 4 mg/kg; in short: as §1
Canis familiaris [23] = assay: Increase in heart rate in dog at 1 mg/kg, iv by cardiotachometer; type: functional, organism-based; parameters: dose 1 mg/kg; conditions: Canis lupus familiaris; in short: as §7
Canis familiaris [24] = assay: Increase in ionotrophic response in iv dosed dog following field stimulation assessed as minimum effective dose by cardiotachometer; type: functional, Canis lupus familiaris; parameters: unit not given here; in short: as §6
Canis familiaris [25] = assay: Increase in ionotrophic response in dog following field stimulation at 1 mg/kg, iv by cardiotachometer; type: functional, organism-based; parameters: dose 1 mg/kg; conditions: Canis lupus familiaris; in short: as §6
Rattus norvegicus [26] = species on record: Rattus norvegicus; assay: Toxicity in Sprague-Dawley rat assessed as hyperactivity treated intra-accumbens injection pretreated with haloperiodol; type: organism-based; conditions: in vivo, other; in short: as §5
Canis familiaris [27] = assay: Increase in resting heart rate in dog at […], iv by cardiotachometer; type: functional, organism-based; conditions: Canis lupus familiaris; in short: as §7
Rattus norvegicus [28] = species on record: Rattus norvegicus; assay: Toxicity in Sprague-Dawley rat assessed as hyperactivity treated intra-accumbens injection pretreated with propranolol; type: organism-based; conditions: in vivo, other; in short: as §5
Rattus norvegicus [29] = species on record: Rattus norvegicus; assay: Toxicity in Sprague-Dawley rat assessed as hyperactivity treated intra-accumbens injection; type: organism-based; conditions: in vivo, other; in short: as §5
Canis familiaris [30] = assay: Increase in heart rate in dog assessed as beats at 30 ug/kg, iv by cardiotachometer; type: functional, Canis lupus familiaris; in short: as §7
Rattus norvegicus [31] = species on record: Rattus norvegicus; assay: Toxicity in Sprague-Dawley rat assessed as hyperactivity treated intra-accumbens injection pretreated with alpha-methyl-p-tyrosine; type: organism-based; conditions: in vivo, other; in short: as §5
Rattus norvegicus [32] = species on record: Rattus norvegicus; assay: Toxicity in Sprague-Dawley rat assessed as hyperactivity treated bilateral injection into nucleus accumbens; type: organism-based; conditions: in vivo, other; in short: as §5
Rattus norvegicus [33] = species on record: Rattus norvegicus; assay: Toxicity in Sprague-Dawley rat assessed as hyperactivity treated intra-accumbens injection pretreated with aceperone; type: organism-based; conditions: in vivo, other; in short: as §5
Canis familiaris [34] = assay: Increase in blood pressure in dog at 30 ug/kg, iv by cardiotachometer; type: functional, Canis lupus familiaris; in short: as §7
Canis familiaris [35] = assay: Increase in blood pressure in dog at 50 ug/kg, iv by cardiotachometer; type: functional, Canis lupus familiaris; in short: as §7
Canis familiaris [36] = assay: Increase in heart rate in dog assessed as beats at 50 ug/kg, iv by cardiotachometer; type: functional, Canis lupus familiaris; in short: as §7
Rattus norvegicus [37] = species on record: Rattus norvegicus; assay: Toxicity in Sprague-Dawley rat assessed as hyperactivity treated bilateral injection into nucleus accumbens at > 6.25 ug; type: organism-based; conditions: in vivo, other; in short: as §5

SMILES	Activity (Mus musculus [4])	inhibition (Felis catus [5])	Activity (Canis familiaris [6])	Activity (Canis familiaris [7])	Activity (Rattus norvegicus [8])	Activity (Mus musculus [9])	Activity (Mus musculus [11])	Activity [12]	inhibition (Felis catus [13])	inhibition (Canis lupus familiaris)	Activity (Rattus norvegicus [22])	further results
CN1CCc2cccc3c2[C@H]1Cc1ccc(O)c(O)c1-3												Activity (Rattus norvegicus [1]): Active
COc1cc(CC(C)N)c(OC)cc1C (stereo unspecified)												inhibition (Columbidae [2]): Active
C[C@H](N)Cc1ccccc1												Activity (Rattus norvegicus [3]): Active
Br.CCNC(C)Cc1ccc(O)c(O)c1 (racemic)	Non-toxic	inactive	Non-toxic	inactive	Toxic	Non-toxic	Non-toxic	Non-toxic	inactive	inactive		Activity (Rattus norvegicus [10]): Toxic
Br.CCN(CC)C(C)Cc1ccc(O)c(O)c1 (racemic)	Non-toxic	inactive	Non-toxic	inactive	Toxic	Non-toxic	Non-toxic	Non-toxic	inactive	inactive		Activity (Canis familiaris [14]): inactive; Activity (Rattus norvegicus [15]): Non-toxic; Activity (Mus musculus [16]): Toxic; Activity (Rattus norvegicus [17]): Non-toxic; Activity (Rattus norvegicus [18]): Non-toxic; Activity (Canis familiaris [19]): <=10 mmHg; inhibition (Columbidae [20]): Active
Br.CCCN(CCC)C(C)Cc1ccc(O)c(O)c1 (racemic)	Non-toxic	inactive	Non-toxic	inactive	Toxic	Non-toxic	Non-toxic	Non-toxic	inactive	inactive	inactive	Activity (Canis familiaris [14]): inactive; Activity (Rattus norvegicus [21]): Toxic; Activity (Canis familiaris [23]): Active; MED (Canis familiaris [24]): 20; Activity (Canis familiaris [25]): Active; Activity (Canis familiaris [19]): <=10 mmHg
Br.CCCNC(C)Cc1ccc(O)c(O)c1 (racemic)	Non-toxic	inactive	Non-toxic	inactive		Non-toxic	Non-toxic	Non-toxic	inactive	inactive	inactive	Activity (Rattus norvegicus [26]): Non-toxic; Activity (Canis familiaris [27]): Active; Activity (Rattus norvegicus [15]): Toxic; Activity (Rattus norvegicus [28]): Toxic; Activity (Rattus norvegicus [17]): Toxic; Activity (Rattus norvegicus [29]): Toxic; Activity (Canis familiaris [30]): 35 bpm; Activity (Rattus norvegicus [18]): Toxic; Activity (Rattus norvegicus [31]): Non-toxic; Activity (Rattus norvegicus [32]): Toxic; Activity (Rattus norvegicus [33]): Toxic; Activity (Canis familiaris [34]): 35%
Br.CC(N)Cc1ccc(O)c(O)c1 (racemic)	Non-toxic	inactive	Non-toxic	inactive		Non-toxic	Non-toxic	Non-toxic	inactive	inactive	inactive	Activity (Rattus norvegicus [26]): Non-toxic; Activity (Canis familiaris [27]): Active; Activity (Rattus norvegicus [21]): Toxic; Activity (Rattus norvegicus [28]): Toxic; Activity (Rattus norvegicus [29]): Toxic; Activity (Canis familiaris [35]): 80%; Activity (Canis familiaris [36]): 50 bpm; Activity (Rattus norvegicus [31]): Non-toxic; Activity (Rattus norvegicus [37]): Toxic; Activity (Rattus norvegicus [33]): Toxic; inhibition (Columbidae [20]): Active
